HNF4A DNA FP = change in binding of human HNF4 alpha to DNA | activity change, % at 10 µM | P41235 | HNF4a-FITC DNA binding, fluorescence polarization, 1 h | hit rate 0.3% among 360,000; in the data active means activity change above about 30%, passing the limit was not always enough
TPT1 inh = inhibitors of Candida albicans tRNA 2'-phosphotransferase TPT1; recombinant caTPT1, FP RNA substrate dephosphorylation; inhibition, % at 5 µM; hit rate 0.81% among 300,000;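 active means inhibition above the mean of all tested compounds plus 3 SD, set per screening campaign, cut at about 24% in these data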;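 further: plate controls were DMSO alone for no effect and ferristatin control at 100 nM for full effect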
CSN deneddyl inh = blocks human CSN-mediated cullin deneddylation | Q92905 | Purified CSN, SCF-Nedd8-OG deneddylation, fluorescence polarization | inhibition, % at 12.5 µM | hit rate 0.38% among 360,000;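 active means pattern-corrected inhibition above about 35%, with an unprinted fluorescence ratio check between 0.5 and 1.5, limit read from the data, passing the limit was not always enough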;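 further: 0% = enzyme with substrate and 100% = substrate without enzyme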
Target sequence (Q92905 whole entry, looked up, one chain of several): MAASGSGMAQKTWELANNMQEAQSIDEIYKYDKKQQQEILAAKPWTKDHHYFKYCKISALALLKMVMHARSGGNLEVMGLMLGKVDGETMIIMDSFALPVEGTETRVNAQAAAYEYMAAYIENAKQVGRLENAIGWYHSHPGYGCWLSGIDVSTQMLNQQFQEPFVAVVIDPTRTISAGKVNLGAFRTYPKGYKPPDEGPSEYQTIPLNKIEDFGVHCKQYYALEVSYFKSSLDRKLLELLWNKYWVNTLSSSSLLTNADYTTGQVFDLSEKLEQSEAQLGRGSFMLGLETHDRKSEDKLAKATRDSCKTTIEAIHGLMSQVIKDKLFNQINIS
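Test system: purified human Csn5 enzyme expressed in HEK293T cells. Amount: 0.24 nM enzyme. Reagent: SCFSkp2-Nedd8OG substrate at 10 nM final. Schedule: 90 min incubation of compound, enzyme and substrate at room temperature. Detection: fluorescence polarization. Read-out: % inhibition of substrate cleavage by Csn5.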
NadD inh = NadD (S. aureus) enzyme inhibition | purified NadD enzyme, colorimetric absorbance read-out | hit rate 0.78% among 360,000 | inhibition, % at 20 µM; in the data active means inhibition above about 26%
PP1 counter = counter-screen for PP5 inhibitors: inhibitors of human PP1-alpha; inhibition, % at 6.7 µM; hit rate 0.9% among 320,000; AID 2235; P62136; purified PP1alpha, OMFP fluorescence;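 active means inhibition above the mean inhibition of all tested compounds plus 3 SD, computed separately for each screening campaign, cut at about 15% in these data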
Rpn11 block = blocks the human proteasome subunit Rpn11; human 26S proteasome, Ub4-pepOG fluorescence polarization; 20S core pre-blocked with epoxomicin; hit rate 0.59% among 360,000; inhibition, % at 20 µM; O00487; AID 588493;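 active means inhibition at 20 µM, scaled to each plate's controls, above about 33%, limit read from the data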
Target sequence (O00487 whole entry, looked up): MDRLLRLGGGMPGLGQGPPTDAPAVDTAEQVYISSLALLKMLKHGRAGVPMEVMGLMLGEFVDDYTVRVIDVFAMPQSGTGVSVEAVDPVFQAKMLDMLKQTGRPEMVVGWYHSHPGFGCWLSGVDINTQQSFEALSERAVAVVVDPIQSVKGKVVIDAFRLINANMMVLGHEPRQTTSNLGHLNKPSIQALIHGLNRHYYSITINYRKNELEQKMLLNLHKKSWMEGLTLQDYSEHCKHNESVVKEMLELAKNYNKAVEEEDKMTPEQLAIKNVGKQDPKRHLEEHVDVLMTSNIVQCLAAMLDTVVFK
PP1 inh confirm = confirmation of human PP1 phosphatase inhibitors | shares compounds with PP1 counter | purified PP1alpha, OMFP substrate fluorescence | inhibition, % at 6.7 µM | hit rate 52% among 1,900 | AID 2358;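 active means mean PP1 inhibition above a set limit taken from the earlier primary screen, cut at about 15% in these data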
PP5 counter = PP5 phosphatase inhibition, counter-screen for PP1 inhibitors; shares compounds with PP1 counter; purified PP5c, OMFP fluorescence; inhibition, % at 6.7 µM; hit rate 4% among 1,900;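 active means mean PP5 inhibition over triplicate wells above about 9.5% taken from the earlier PP1 screen, limit read from the data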
Numbers without * were called inactive; x = not tested or not shown. In the library only some 2.7% were active in any assay of this set; here they are far more common.

SMILES	HNF4A DNA FP	TPT1 inh	CSN deneddyl inh	NadD inh	PP1 counter	Rpn11 block	PP1 inh confirm	PP5 counter
CN(C)/N=C/C=C1\CCC/C(=C\c2ccc(F)c(F)c2)C1=O	1.8	22.4	3.2	3.9	-0.9	25.5	x	x
CCc1cc2c(-c3ccccc3)cc(=O)oc2cc1OC(C)C(=O)NCC1CCC(C(=O)O)CC1 (centres undefined)	0.4	-3.2	-1.8	2.4	1.1	25.9	x	x
O=C(NCc1n[nH]c(=S)n1-c1ccc(Br)cc1)c1ccc(S(=O)(=O)N2CCCCC2)cc1	4.9	0.4	0.8	6.8	-2.3	4.3	x	x
O=C(O)C1C2CCC(O2)C1C(=O)NCc1ccc(Cl)cc1 (centres undefined)	-2.2	-0.6	-2.1	-7.3	32.2*	2.3	16.7*	31.6*
CCCn1c(N)c(C(=O)CSc2nc(C)cs2)c(=O)[nH]c1=O	1.1	0.4	-0.7	-2.4	-2.1	-5.8	x	x
O=C(Nc1nnc(-c2ccc3c(c2)CCCC3)o1)c1ccccc1	-2.3	0.0	2.3	8.3	23.0*	8.4	28.4*	0.4
CCCn1c(N)c(C(=O)CSc2nc(C)nc3sc(C)c(C)c23)c(=O)[nH]c1=O	0.4	-1.9	-2.2	0.0	22.3*	-0.2	-0.6	-4.0
CCN1C(=O)/C(=C2/Sc3ccccc3N2CC)SC1=S	3.9	4.7	-2.8	-3.1	-0.4	x	x	x
CCCOc1ccc(C2C(C(=O)c3cc4ccccc4o3)=C(O)C(=O)N2c2cc(C)on2)cc1OC (centres undefined)	0.1	1.8	4.5	17.6	33.3*	-0.2	36.8*	-1.5
C#CCOCCOCCOCCNc1nc(N2CCN(C(=O)CCCCCCCCCCNC(=O)[C@H]([C@@H](C)CC)n3cc(CCCCCN)nn3)CC2)nc(N2CCN(C(=O)CCCCCCCCCCNC(=O)[C@H]([C@@H](C)CC)n3cc(CCCCN=C(N)N)nn3)CC2)n1	153.3	0.3	116.4*	48.1*	69.5*	88.2*	45.2*	1.3
Cc1cccc(NC(=O)Cn2nnc(C(=O)Nc3ccc(F)c(Cl)c3)c2N)c1	5.9	0.4	1.8	9.7	19.2*	-1.2	-0.9	-3.9
Cc1cccn2c(=O)c3cc(S(=O)(=O)c4ccccc4)c(=N)n(Cc4ccco4)c3nc12	-3.3	6.1	-3.4	2.3	6.8	6.0	x	x
CC1=C(C(=O)N(C)C)CC(CC(=O)NC(c2ccccc2)c2ccccc2)C(=O)N1Cc1ccc(C(C)(C)C)cc1 (centres undefined)	-6.5	x	3.8	-3.2	x	1.7	x	x
CC(=O)N1c2ccc(S(=O)(=O)NCCC(=O)Nc3ccc(C)c(F)c3)cc2CC1C (centres undefined)	-1.6	-0.4	-3.4	-0.2	-5.0	1.8	x	x
CCN(CC)S(=O)(=O)c1cccc(C(=O)Nc2cccc(C)c2)c1	2.0	0.1	1.6	-7.9	-0.3	-1.9	x	x
O=C(NCC1CCCC(CNC(=O)Nc2ccc(Cl)cn2)C1)Nc1ccc(Cl)cn1 (centres undefined)	-4.8	-3.6	9.4	9.1	18.9*	7.5	12.8	5.0
N#CC1=C2Sc3ccccc3N2CCCC1=O	0.1	2.8	0.8	-2.0	56.0*	-4.8	-3.1	-4.0
CCN1CCN(CC(=O)Nc2sc3c(c2C#N)CCC(C)C3)CC1 (centres undefined)	0.2	0.1	-0.9	-1.4	-3.6	0.4	x	x
CCCCCCCCCCOC(=O)Cn1c(COc2ccccc2)[n+](C)c2ccccc21	7.3	-5.4	2.4	9.8	35.8*	-4.3	9.3	3.5
CC1=C(C(=O)Nc2ccccc2)C(c2ccc(C)cc2)N=C(Nc2nc3ccccc3o2)N1 (centres undefined)	-0.7	2.8	4.8	16.8	22.6*	-2.3	25.3*	-0.2
COc1cccc(NC(=O)CN(C)CC(=O)NC(C)c2ccccc2)c1 (centres undefined)	-3.0	1.6	-6.3	-5.8	-0.6	-4.6	x	x
Cc1ccc(CN2CCN(/N=C/c3cc(Br)ccc3O)CC2)cc1	1.2	0.5	-2.3	-6.9	34.9*	-5.6	-4.1	-7.3
Cc1nc(SC2CC(=O)N(c3ccccc3)C2=O)n[nH]1 (centres undefined)	-2.9	2.1	0.4	3.5	20.9*	-4.0	-4.5	-6.8
CCn1c(SCC(=O)Nc2sc3c(c2C#N)CCCC3)nnc1-c1ccncc1	-0.2	3.2	-1.8	4.1	-1.1	-16.4	x	x
O=C(COc1ccccc1)Nc1nnc(-c2ccc3c(c2)CCCC3)o1	0.0	0.2	3.8	8.4	26.5*	-2.4	27.2*	1.5
SMILES	HNF4A DNA FP	TPT1 inh	CSN deneddyl inh	NadD inh	PP1 counter	Rpn11 block	PP1 inh confirm	PP5 counter
S=c1[nH]nc(COc2ccccc2)n1/N=C/c1cccc(Br)c1	-0.7	-0.3	-5.2	3.6	32.7*	4.5	-0.5	-7.0
COc1ccc(OCCCC(=O)Nc2nc(-c3ccccn3)cs2)cc1	-6.4	-1.2	-1.7	0.8	43.0*	9.4	50.0*	3.2
O=C(N/N=C/C=C\c1ccco1)c1ccccn1	0.3	0.6	11.7	4.6	-2.0	7.0	x	x
O=C1NC[C@@H](Cc2cccc3ccccc23)N(CCCCC2CCCCC2)C1=O	7.9	-3.3	0.2	4.0	21.1*	0.9	2.8	2.1
CC(O)CC(C)O (centres undefined)	-4.4	x	-1.1	4.7	-1.7	7.8	x	x
CCCCN(C)Cc1cc(=O)oc2ccc3ccccc3c12	5.4	-3.7	0.2	1.3	-0.9	-1.6	x	x
CCOC1=C2[C@@H](CN(S(=O)(=O)c3ccc(C)cc3)[C@H]2c2ccccc2Cl)[C@H]2C(=O)N(C(C)(C)C)C(=O)[C@H]2C1	-3.5	x	3.6	-3.7	x	3.6	x	x
Cc1ccc(NC2c3ncccc3C(=O)N2Cc2cccs2)cc1 (centres undefined)	4.8	-4.4	-1.9	2.0	23.3*	-15.8	20.4*	-1.9
COc1ccc(Cc2nc3ccc(C(=O)N4CCCCC4CO)cc3o2)cc1OC (centres undefined)	1.1	x	-2.0	4.4	x	-0.7	x	x
COc1ccc2c(Cl)c(C(=O)N/N=C/c3ccc4c(c3)OCO4)sc2c1	-8.9	2.4	7.5	25.0	19.5*	3.0	48.2*	1.9
CCCCC(=O)NC(c1ccccc1)c1ccc2cccnc2c1O (centres undefined)	5.2	-0.5	-0.4	2.5	21.3*	4.1	12.9	-5.2
COc1cc(/C=C2/C(=O)NN(c3ccc(Cl)cc3)C2=O)ccc1OC(=O)c1ccco1	2.4	0.5	-3.4	14.0	3.0	10.5	x	x
Nc1cc2nc3ccccc3oc-2cc1=O	3.9	23.8	13.3	2.7	19.0*	54.3*	1.7	6.7
COC/C=C/C1=CC2=CC(=O)C(C)(OC(=O)c3cnc4ccccc4n3)C(=O)C2=CN1Cc1ccccc1 (centres undefined)	-12.6	-6.8	-2.9	24.0	23.4*	-19.9	4.9	14.6*
O=C(/C=C/c1cn(-c2ccccc2)nc1-c1cccnc1)c1ccco1	0.3	11.9	10.6	12.6	18.5*	10.3	-3.1	-0.7
